According to ChEMBL document CHEMBL1687824, “Overexpression of patA and patB, which encode ABC transporters, is associated with fluoroquinolone resistance in clinical isolates of Streptococcus pneumoniae” (2011):
In brackets after ≈: the same amount, converted by molar mass.

Tests used:
[1] = tested on: Streptococcus pneumoniae; assay: Antibacterial activity against Streptococcus pneumoniae M303 overexpressing patA, patB and inactivated patA with single mutation by standardized agar doubling dilution method in presence of 50 uM sodium orthovanadate efflux pump inhibitor; assay type: functional
In short: (§1)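 MICs determined by BSAC standardized agar doubling dilution. Strains were grown in brain heart infusion broth for 24 h at 37°C in 5% CO2. Inhibitor arms had reserpine at 20 μg/ml or sodium orthovanadate at 50 μM in the agar. Mutants were made by transforming magellan2 insertion amplimers into clinical isolates and selecting on spectinomycin 100 mg/liter, with a no-DNA spontaneous-mutation control.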

[2] = tested on: Streptococcus pneumoniae; assay: Antibacterial activity against Streptococcus pneumoniae M302 overexpressing patA, patB and inactivated patA with single mutation by standardized agar doubling dilution method in presence of 50 uM sodium orthovanadate efflux pump inhibitor; assay type: functional; in short: as §1
[3] = tested on: Streptococcus pneumoniae; assay: Antibacterial activity against fluoroquinolone-resistant Streptococcus pneumoniae M98 FQ-R overexpressing patA, patB by standardized agar doubling dilution method in presence of 20 ug/ml reserpine efflux pump inhibitor; assay type: functional
In short: (§2)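 MIC by agar doubling dilution per BSAC guidelines; strains pregrown in brain heart infusion broth 24 h, 37°C, 5% CO2. MICs measured alone and with efflux pump inhibitors reserpine (20 μg/ml) or sodium orthovanadate (50 μM); synergy defined as ≥2-dilution MIC reduction in presence of inhibitor.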

[4] = tested on: Streptococcus pneumoniae; assay: Antibacterial activity against Streptococcus pneumoniae M319 overexpressing patA, patB and inactivated patB with single mutation by standardized agar doubling dilution method; assay type: functional
In short: (§3)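 MICs were determined by agar doubling dilution following BSAC guidelines, with no efflux inhibitor. Strains were grown in brain heart infusion broth for 24 h at 37°C in 5% CO2. Species identity was confirmed by Gram stain, optochin sensitivity and capsule test. Control strain R6 was tested alongside.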

[5] = tested on: Streptococcus pneumoniae; assay: Antibacterial activity against Streptococcus pneumoniae M46B overexpressing patA, patB and inactivated patB with single mutation by standardized agar doubling dilution method in presence of 50 uM sodium orthovanadate efflux pump inhibitor; assay type: functional
In short: (§4)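 MICs were determined by BSAC agar doubling dilution in the presence of sodium orthovanadate at 50 μM. Cultures were grown in BHI broth for 24 h at 37°C in 5% CO2, with R6 as control. Synergy was defined as an MIC reduction of ≥2 dilutions with the inhibitor present.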

[6] = tested on: Streptococcus pneumoniae; assay: Antibacterial activity against fluoroquinolone, dye-resistant Streptococcus pneumoniae M87 overexpressing patA, patB by standardized agar doubling dilution method in presence of 50 uM sodium orthovanadate efflux pump inhibitor; assay type: functional
In short: (§5)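 MIC by agar doubling dilution following BSAC guidelines. Strains grown in brain heart infusion broth 24 h at 37°C in 5% CO2. Where an efflux pump inhibitor applies, MIC redetermined with reserpine at 20 μg/ml or sodium orthovanadate at 50 μM. Synergy taken as a fall in MIC of ≥2 dilutions with inhibitor present. Dye resistance defined relative to R6 (both dyes ≥2 dilutions higher).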

[7] = tested on: Streptococcus pneumoniae; assay: Antibacterial activity against dye-resistant Streptococcus pneumoniae M46 DR overexpressing patA, patB by standardized agar doubling dilution method; assay type: functional; in short: as §3
[8] = tested on: Streptococcus pneumoniae; assay: Antibacterial activity against Streptococcus pneumoniae M307 overexpressing patA, patB and inactivated patB with single mutation by standardized agar doubling dilution method in presence of 50 uM sodium orthovanadate efflux pump inhibitor; assay type: functional; in short: as §1
[9] = tested on: Streptococcus pneumoniae; assay: Antibacterial activity against Streptococcus pneumoniae M311B overexpressing patA, patB and inactivated patB with single mutation by standardized agar doubling dilution method in presence of 50 uM sodium orthovanadate efflux pump inhibitor; assay type: functional; in short: as §1
[10] = tested on: Streptococcus pneumoniae; assay: Antibacterial activity against wild type Streptococcus pneumoniae M3 NCTC 7466 type 2 by standardized agar doubling dilution method in presence of 50 uM sodium orthovanadate efflux pump inhibitor; assay type: functional; in short: as §2
[11] = tested on: Streptococcus pneumoniae; assay: Antibacterial activity against Streptococcus pneumoniae M46A overexpressing patA, patB and inactivated patA with single mutation by standardized agar doubling dilution method in presence of 20 ug/ml reserpine efflux pump inhibitor; assay type: functional
In short: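 MICs were determined by BSAC agar doubling dilution in the presence of reserpine at 20 μg/ml. Strains were grown in BHI broth for 24 h at 37°C in 5% CO2, with R6 as control. Synergy was defined as an MIC drop of ≥2 dilutions with the inhibitor.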

[12] = tested on: Streptococcus pneumoniae; assay: Antibacterial activity against dye-resistant Streptococcus pneumoniae by standardized agar doubling dilution method in presence of 50 uM sodium orthovanadate efflux pump inhibitor; assay type: functional; in short: as §5
[13] = tested on: Streptococcus pneumoniae; assay: Antibacterial activity against Streptococcus pneumoniae M304 overexpressing patA, patB and inactivated patA with single mutation by standardized agar doubling dilution method; assay type: functional; in short: as §1
[14] = tested on: Streptococcus pneumoniae; assay: Antibacterial activity against fluoroquinolone, dye-resistant Streptococcus pneumoniae M50 overexpressing patA, patB by standardized agar doubling dilution method; assay type: functional; in short: as §5
[15] = tested on: Streptococcus pneumoniae; assay: Antibacterial activity against fluoroquinolone-resistant Streptococcus pneumoniae M98 FQ-R overexpressing patA, patB by standardized agar doubling dilution method in presence of 50 uM sodium orthovanadate efflux pump inhibitor; assay type: functional
In short: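 Clinical S. pneumoniae isolates grown in BHI broth 24 h at 37°C in 5% CO2. MICs by agar doubling dilution per BSAC guidelines, alone or with efflux inhibitor reserpine (20 μg/ml) or sodium orthovanadate (50 μM). Synergy defined as ≥2-dilution MIC reduction in presence of inhibitor.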

[16] = tested on: Streptococcus pneumoniae; assay: Antibacterial activity against fluoroquinolone, dye-resistant Streptococcus pneumoniae M296 overexpressing patA, patB by standardized agar doubling dilution method in presence of 50 uM sodium orthovanadate efflux pump inhibitor; assay type: functional; in short: as §5
[17] = tested on: Streptococcus pneumoniae; assay: Antibacterial activity against fluoroquinolone, dye-resistant Streptococcus pneumoniae M87 overexpressing patA, patB by standardized agar doubling dilution method in presence of 20 ug/ml reserpine efflux pump inhibitor; assay type: functional; in short: as §5
[18] = tested on: Streptococcus pneumoniae; assay: Antibacterial activity against Streptococcus pneumoniae M301 overexpressing patA, patB and inactivated patA with single mutation by standardized agar doubling dilution method; assay type: functional; in short: as §1
[19] = tested on: Streptococcus pneumoniae; assay: Antibacterial activity against fluoroquinolone, dye-resistant Streptococcus pneumoniae M86 overexpressing patA, patB by standardized agar doubling dilution method; assay type: functional; in short: as §5
[20] = tested on: Streptococcus pneumoniae; assay: Antibacterial activity against Streptococcus pneumoniae M310 overexpressing patA, patB and inactivated patB with single mutation by standardized agar doubling dilution method in presence of 20 ug/ml reserpine efflux pump inhibitor; assay type: functional; in short: as §1
[21] = tested on: Streptococcus pneumoniae; assay: Antibacterial activity against Streptococcus pneumoniae M298 overexpressing patA, patB and inactivated patA with single mutation by standardized agar doubling dilution method in presence of 50 uM sodium orthovanadate efflux pump inhibitor
[22] = tested on: Streptococcus pneumoniae; assay: Antibacterial activity against Streptococcus pneumoniae M316 overexpressing patA, patB and inactivated patA with single mutation by standardized agar doubling dilution method; assay type: functional; in short: as §3
[23] = tested on: Streptococcus pneumoniae; assay: Antibacterial activity against Streptococcus pneumoniae M316 overexpressing patA, patB and inactivated patA with single mutation by standardized agar doubling dilution method in presence of 50 uM sodium orthovanadate efflux pump inhibitor; assay type: functional; in short: as §4
[24] = tested on: Streptococcus pneumoniae; assay: Antibacterial activity against Streptococcus pneumoniae M304 overexpressing patA, patB and inactivated patA with single mutation by standardized agar doubling dilution method in presence of 50 uM sodium orthovanadate efflux pump inhibitor; assay type: functional; in short: as §1
[25] = tested on: Streptococcus pneumoniae; assay: Antibacterial activity against fluoroquinolone, dye-resistant Streptococcus pneumoniae M74 overexpressing patA, patB by standardized agar doubling dilution method in presence of 50 uM sodium orthovanadate efflux pump inhibitor; assay type: functional; in short: as §5
[26] = tested on: Streptococcus pneumoniae; assay: Antibacterial activity against Streptococcus pneumoniae M311 overexpressing patA, patB and inactivated patA with single mutation by standardized agar doubling dilution method; assay type: functional; in short: as §1

| SMILES | MIC [1] [µg/mL] | MIC [2] [µg/mL] | MIC [3] [µg/mL] | MIC [4] [µg/mL] | MIC [5] [µg/mL] | MIC [6] [µg/mL] | MIC [7] [µg/mL] | MIC [8] [µg/mL] | MIC [9] [µg/mL] | MIC [10] [µg/mL] | MIC [11] [µg/mL] | MIC90 [12] [µg/mL] | MIC [13] [µg/mL] | MIC [14] [µg/mL] | MIC [15] [µg/mL] | MIC [16] [µg/mL] | MIC [17] [µg/mL] | MIC [18] [µg/mL] | MIC [19] [µg/mL] | MIC [20] [µg/mL] | other results |
| --- | --- | --- | --- | --- | --- | --- | --- | --- | --- | --- | --- | --- | --- | --- | --- | --- | --- | --- | --- | --- | --- |
| O=C(O)c1cn(C2CC2)c2cc(N3CCNCC3)c(F)cc2c1=O [CIPROFLOXACIN] | 0.12 | 4 | 2 | 16 (≈ 48.3 µM) | 0.12 | 16 | 0.25 (≈ 0.754 µM) | 8 | 4 | 1 | 0.12 | 0.5 | 4 (≈ 12.1 µM) | 64 (≈ 193 µM) | 32 | 8 | 8 | 8 (≈ 24.1 µM) | 2 (≈ 6.04 µM) | 1 | MIC [21]: 8 µg/mL; MIC [22]: 8 µg/mL (≈ 24.1 µM); MIC [23]: 8 µg/mL; MIC [24]: 2 µg/mL; MIC [25]: 64 µg/mL; MIC [26]: 8 µg/mL (≈ 24.1 µM) |
| CC[n+]1c(-c2ccccc2)c2cc(N)ccc2c2ccc(N)cc21.[Br-] [HOMIDIUM BROMIDE] | 1 | 0.5 | 0.12 | 0.5 | 0.5 | 1 | 16 | 2 | 8 | 0.3 | 0.5 | 1 | 0.5 | 4 | 1 | 2 | 0.5 | 0.5 | 4 | 0.5 | MIC [12]: 1 µg/mL; MIC [21]: 0.5 µg/mL; MIC [22]: 0.25 µg/mL; MIC [23]: 0.5 µg/mL; MIC [24]: 0.25 µg/mL; MIC [25]: 1 µg/mL; MIC [26]: 0.5 µg/mL |
